Source: PubChem (several laboratories)
Furin inh = human furin inhibition | P09958 | purified furin, fluorogenic substrate cleavage | inhibition, % at 20 µM or 30 µM | 220,000 compounds, 0.061% hits | AID 463115; in the data active means inhibition above about 25%
Target sequence (P09958 108-714 limits assumed): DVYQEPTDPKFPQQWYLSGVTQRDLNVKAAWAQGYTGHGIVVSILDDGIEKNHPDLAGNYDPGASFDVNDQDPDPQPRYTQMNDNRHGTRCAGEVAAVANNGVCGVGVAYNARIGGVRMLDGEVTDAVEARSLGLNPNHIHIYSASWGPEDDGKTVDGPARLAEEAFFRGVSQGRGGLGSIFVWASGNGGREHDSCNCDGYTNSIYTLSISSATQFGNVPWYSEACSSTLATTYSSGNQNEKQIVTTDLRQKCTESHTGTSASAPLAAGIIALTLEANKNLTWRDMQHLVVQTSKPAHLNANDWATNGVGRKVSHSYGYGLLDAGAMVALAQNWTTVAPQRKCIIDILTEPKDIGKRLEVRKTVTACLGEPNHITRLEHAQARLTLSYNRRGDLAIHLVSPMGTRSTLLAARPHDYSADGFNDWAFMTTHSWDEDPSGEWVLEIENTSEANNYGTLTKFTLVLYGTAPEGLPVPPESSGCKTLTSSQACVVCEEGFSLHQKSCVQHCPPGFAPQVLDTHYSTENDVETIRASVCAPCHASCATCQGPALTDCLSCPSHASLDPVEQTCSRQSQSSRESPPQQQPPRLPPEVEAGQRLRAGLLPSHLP
Autophagy mod = autophagy modulation, high-content screen | MEF GFP-LC3 puncta imaging; test concentration mostly 10 µM | calls only at 10 µM (by protocol) | 190,000 compounds, 0.98% hits | AID 463193;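 active means percentage of spot-positive cells more than 3 SD above its plate mean, without a fluorescence outlier flag or 80% toxicity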
HSV replic up = increases HSV replication in cells; HSV replication augmentation in cells, fold increase; 220,000 compounds, 0.005% hits; maximum fold increase; in the data active means maximum fold increase above about 1.5; tested in PC3 cells
MT stabilize HCS = microtubule stabilization, imaging screen; HeLa tubulin immunostaining HCS, 24 h; share of cells brighter than vehicle mean+2SD; % tubulin-high responders, % at 10 µM; 200,000 compounds, 0.83% hits;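 active means plate Z-score above 3 for both tubulin-high and condensed-nucleus cell shares, with cell loss under 80%, at 10 µM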;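 further: anti alpha tubulin signal scored within the nucleus-defined area of each cell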
b-catenin transl = modulators of beta-catenin nuclear translocation; HeLa beta-catenin nuclear translocation, immunofluorescence imaging; 190,000 compounds, 0.3% hits; nuclear translocation activity, % at 5 µM;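 active means nuclear translocation activity above 50% at 5 µM, with a well cell count of 50 or more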;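 further: per-cell ratio of nuclear to cytoplasmic median beta-catenin stain intensity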
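Assay system: human HeLa cells, native beta-catenin; doses: 5 µM primary, 0.02–20 µM confirmation; incubation: compound treatment 24 h, 37°C, 5% CO2; technique: fluorescence imaging of beta-catenin antibody stain plus DAPI; measure: % activation, nuclear-to-cytoplasmic median beta-catenin signal ratio per cell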
Ins promoter up = MIN6 insulin promoter up-regulation; MIN6 insulin promoter-GFP reporter, high-content imaging; stronger effect = higher value; z-score at 5 µM; 190,000 compounds, 0.3% hits;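 active means z-score above 3 at 5 µM with at least 500 cells counted in the well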
A number is an active result. An excerpt weighted towards active compounds, which were near 1.9% of everything screened.

Results for Cc1ccc(CN2C(=O)c3ccccc3NC23CCN(Cc2ccccc2)CC3)cc1 ?
Furin inh: inactive; Autophagy mod: active; HSV replic up: inactive; MT stabilize HCS: inactive; b-catenin transl: inactive; Ins promoter up: inactive

Results for N#Cc1ccc(Sc2nc3ccccc3[nH]2)cc1C#N ?
Furin inh: inactive; Autophagy mod: inactive; HSV replic up: inactive; MT stabilize HCS: inactive; b-catenin transl: inactive; Ins promoter up: inactive

Results for Cc1cc(-c2nn(-c3ccccc3F)cc2CN2CCN(c3ccccn3)CC2)c(C)s1 ?
Furin inh: inactive; Autophagy mod: inactive; HSV replic up: inactive; MT stabilize HCS: inactive; b-catenin transl: inactive; Ins promoter up: inactive

How did CCCCN(CC)S(=O)(=O)c1ccc(C(=O)N(CCCN(C)C)c2nc3cc(C)cc(C)c3s2)cc1 do in these assays?
Furin inh: inactive; Autophagy mod: active; HSV replic up: inactive; MT stabilize HCS: inactive; b-catenin transl: inactive; Ins promoter up: inactive

What do the screens show for `Nc1nc(SCC(=O)N2CCCC2)[nH]c(=O)c1NC(=O)c1cccs1`?
Furin inh: inactive; HSV replic up: inactive; b-catenin transl: inactive; Ins promoter up: inactive

Results for Cc1noc(C)c1CSc1nc2ccccc2n1C ?
Furin inh: inactive; Autophagy mod: active; HSV replic up: inactive; MT stabilize HCS: inactive; b-catenin transl: inactive; Ins promoter up: inactive

How did CC(=O)C1=C(C)NC(SCC(=O)c2ccc(-c3ccccc3)cc2)=C(C#N)C1c1cccnc1 (centres undefined) do in these assays?
Furin inh: inactive; Autophagy mod: active; HSV replic up: inactive; MT stabilize HCS: inactive; b-catenin transl: inactive; Ins promoter up: inactive

Results for Cc1nnsc1-c1nnc(SCC(=O)c2ccc(F)cc2)n1C1CC1 ?
Furin inh: inactive; HSV replic up: inactive; b-catenin transl: inactive; Ins promoter up: inactive

What do the screens show for `O=C1Nc2ccc(Br)cc2C12NNc1ccccc1O2` (centres undefined)?
Furin inh: inactive; Autophagy mod: active; HSV replic up: inactive; MT stabilize HCS: inactive; b-catenin transl: inactive; Ins promoter up: 14.4

How did CN(C)c1ccc(/C=C/C=C2/SC(=S)N(c3ccccc3)C2=O)cc1 do in these assays?
Furin inh: inactive; Autophagy mod: active; MT stabilize HCS: inactive

Results for COC(=O)c1sccc1NC(=O)c1ccc(Cl)s1 ?
Furin inh: inactive; Autophagy mod: inactive; HSV replic up: inactive; MT stabilize HCS: inactive; b-catenin transl: inactive; Ins promoter up: inactive

How did CC(=O)N1CCc2ccccc2C1CC(=O)O (centres undefined) do in these assays?
Furin inh: inactive; Autophagy mod: inactive; HSV replic up: inactive; MT stabilize HCS: inactive; b-catenin transl: inactive; Ins promoter up: inactive

How did COCCn1nnnc1C(c1cccs1)N1CCCC(C)C1 (centres undefined) do in these assays?
Furin inh: inactive; Autophagy mod: inactive; HSV replic up: inactive; MT stabilize HCS: inactive; b-catenin transl: inactive; Ins promoter up: inactive

Results for Cc1ccc(S(=O)(=O)CCSc2nc(C)cc(C(F)(F)F)c2C#N)cc1 ?
Furin inh: inactive; Autophagy mod: active; HSV replic up: inactive; MT stabilize HCS: inactive; b-catenin transl: inactive

What do the screens show for `O=C(NC1CCN(C(=O)N2c3ccccc3Sc3ccccc32)CC1)c1ccco1`?
Furin inh: inactive; Autophagy mod: active; HSV replic up: inactive; MT stabilize HCS: 13.3; b-catenin transl: inactive; Ins promoter up: inactive

Results for Cc1nn(-c2ccc([N+](=O)[O-])cc2)c2c1C(c1cccc(Br)c1)N1C(=N2)C(=O)Nc2ccccc21 (centres undefined) ?
Furin inh: inactive; Autophagy mod: active; HSV replic up: inactive; MT stabilize HCS: inactive; b-catenin transl: inactive; Ins promoter up: inactive

What do the screens show for `O=C1C2CC=CCC2C(=O)N1c1ccc(NCCc2ccccc2)c([N+](=O)[O-])c1` (centres undefined)?
Furin inh: inactive; Autophagy mod: inactive; HSV replic up: inactive; MT stabilize HCS: inactive; b-catenin transl: inactive

Results for O=C(c1cccc(Cl)c1)C1CCCN(Cc2ccc(N3CCNC3=O)cc2)C1 (centres undefined) ?
Furin inh: inactive; Autophagy mod: inactive; HSV replic up: inactive; MT stabilize HCS: inactive; b-catenin transl: inactive; Ins promoter up: inactive

What do the screens show for `O=C(NNC(=S)Nc1ccccc1Cl)c1ccncc1`?
Furin inh: inactive; HSV replic up: inactive; b-catenin transl: inactive; Ins promoter up: inactive
